Assay results from ChEMBL document CHEMBL1817619, “Synthesis and antimicrobial activity of (E) stilbene derivatives” (Bioorg Med Chem, 2011).
Activity calls are given as the source filed them. No cut-off for these calls is given here.

Tests used:
[1] = test system: Enterobacter cloacae subsp. dissolvens; assay: Antibacterial activity against Enterobacter dissolvens ATCC 222 at 10 mg/ml after 24 to 72 hrs by agar diffusion method; format: functional, organism-based
In short: (§1)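 Bacterial plates: nutrient broth (8 g/l) with 1.5% agar, seeded at 45 °C with spores or vegetative cells to 10^6 cfu/ml. Compounds were dissolved in methanol at 10 mg/ml and applied to 6 mm paper discs, which were dried and laid on the plates. Inhibition zone diameter (mm) and type (complete or incomplete) were scored after 24–72 h.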

[2] = test system: Brevibacillus brevis; assay: Antibacterial activity against Bacillus brevis ATTC 9999 at 10 mg/ml after 24 to 72 hrs by agar diffusion method; format: functional, organism-based; in short: as §1
[3] = test system: Botrytis cinerea; assay: Antifungal activity against Botrytis cinerea FSU 883 at 10 mg/ml after 24 to 72 hrs by agar diffusion method; format: functional, organism-based
In short: (§2)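 Fungal plates: malt extract/yeast extract (HA) medium with 1.5% agar, seeded at 45 °C with spores or yeast cells to 10^5 cfu/ml. Compounds in methanol at 10 mg/ml were loaded onto 6 mm paper discs and dried before placement. Inhibition zone diameter (mm) and complete or incomplete inhibition were recorded after 24–72 h.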

[4] = test system: NIH3T3; assay: Cytotoxicity against mouse NIH/3T3 cells after 96 hrs by sulforhodamine-B colorimetric assay; format: cell-based; conditions: NIH3T3, 96 h
In short: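 Exponentially growing mouse embryonic fibroblasts were seeded and treated 24 h later with serial dilutions for 96 h; DMSO or DMF stayed at or below 0.5%. Cells were fixed with 10% TCA at 4 °C, stained with 0.4% SRB for about 20 min, washed with 1% acetic acid, solubilised in Tris base, and read at 570 nm. Survival is relative to untreated controls. IC50 was obtained by linear interpolation across the 50% line; three independent experiments.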

[5] = test system: Bacillus subtilis; assay: Antibacterial activity against Bacillus subtilis ATTC 6633 at 10 mg/ml after 24 to 72 hrs by agar diffusion method; format: functional, organism-based; in short: as §1
[6] = test system: Micrococcus luteus; assay: Antibacterial activity against Micrococcus luteus ATCC 381 at 10 mg/ml after 24 to 72 hrs by agar diffusion method; format: functional, organism-based; in short: as §1
[7] = test system: Eremothecium coryli; assay: Antifungal activity against Nematospora coryli ATCC 10647 at 10 mg/ml after 24 to 72 hrs by agar diffusion method; format: functional, organism-based; in short: as §2
[8] = test system: Colletotrichum graminicola; assay: Antifungal activity against Colletotrichum graminicola M2 at 10 mg/ml after 24 to 72 hrs by agar diffusion method; format: functional, organism-based; in short: as §2
[9] = test system: Penicillium chrysogenum; assay: Antifungal activity against Penicillium notatum FSU 2721 at 10 mg/ml after 24 to 72 hrs by agar diffusion method; format: functional, organism-based; in short: as §2
[10] = test system: Rhizomucor miehei; assay: Antifungal activity against Mucor miehei FSU 769 at 10 mg/ml after 24 to 72 hrs by agar diffusion method; format: functional, organism-based; in short: as §2

SMILES | Activity [1] | Activity [2] | Activity [3] | IC50 [4] | Activity [5] | Activity [6] | Activity [7] | Activity [8] | Activity [9] | Activity [10]
Oc1ccc(/C=C/c2cc(O)c(F)c(O)c2)cc1 | inactive | Active | inactive | > 30 µM | – | – | – | – | – | –
Oc1cccc(/C=C/c2cc(O)c(F)c(O)c2)c1 | inactive | Active | – | > 30 µM | Active | Active | – | – | – | –
COc1ccc(/C=C/c2ccc(OC)c(O)c2)c(OC)c1 | – | – | – | 2.1 µM | – | – | – | – | – | –
COc1ccc(OC)c(/C=C/c2ccc(O)cc2)c1 | inactive | Active | inactive | 7.4 µM | – | – | – | – | – | –
COc1cc(/C=C/c2ccccc2O)cc(OC)c1F | inactive | Active | – | 14.8 µM | Active | Active | – | – | – | –
Oc1cccc(/C=C/c2cc(O)ccc2O)c1 | inactive | Active | – | 10.5 µM | Active | Active | – | – | – | –
Oc1ccc(O)c(/C=C/c2ccccc2O)c1 | inactive | Active | – | 12.4 µM | Active | Active | – | – | – | –
CN(C)[C@@H]1C(O)=C(C(N)=O)C(=O)[C@@]2(O)C(O)=C3C(=O)c4c(O)cccc4[C@@](C)(O)[C@H]3C[C@@H]12 | – | Active | – | – | – | – | – | – | – | –
COc1cc(F)c(/C=C/c2cc(O)ccc2O)cc1O | inactive | Active | – | 21.1 µM | Active | Active | – | – | – | –
COc1ccc(/C=C/c2cccc(O)c2)c(OC)c1 | inactive | Active | – | 19.6 µM | Active | Active | – | – | – | –
COc1cc(/C=C/c2cccc(O)c2)cc(OC)c1 | inactive | Active | – | > 30 µM | Active | Active | – | – | – | –
COc1ccc(OC)c(/C=C/c2cccc(O)c2)c1 | inactive | Active | – | 25.8 µM | Active | Active | – | – | – | –
Oc1ccc(/C=C/c2cc(O)ccc2O)cc1 | inactive | Active | inactive | 9.6 µM | – | – | – | – | – | –
COc1cc(/C=C/c2cccc(O)c2)cc(OC)c1F | inactive | Active | – | 11.8 µM | Active | Active | – | – | – | –
Oc1cccc(/C=C/c2cc(O)cc(O)c2)c1 | inactive | Active | – | > 30 µM | Active | Active | – | – | – | –
Oc1ccccc1/C=C/c1cc(F)c(F)c(F)c1 | inactive | Active | Active | > 30 µM | Active | Active | Active | Active | Active | Active
COc1ccc(/C=C/c2ccc(O)cc2)c(OC)c1 | inactive | Active | inactive | 8.2 µM | – | – | – | – | – | –
COc1cc(/C=C/c2ccc(O)cc2)cc(OC)c1 [PTEROSTILBENE] | inactive | Active | inactive | 12.2 µM | – | – | – | – | – | –
COc1ccc(/C=C/c2ccccc2O)c(OC)c1 | inactive | Active | – | > 30 µM | Active | Active | – | – | – | –
COc1cc(/C=C/c2ccc(O)cc2)cc(OC)c1F | inactive | Active | inactive | 11.5 µM | – | – | – | – | – | –
Oc1ccc(/C=C/c2cc(F)c(F)c(F)c2)cc1 | inactive | Active | inactive | 6.9 µM | – | – | Active | – | – | –
Oc1ccc(O)c(/C=C/c2ccc(O)c(O)c2)c1 | inactive | – | – | > 30 µM | – | – | – | – | – | –
COc1cc(/C=C/c2ccc(OC)c(O)c2)cc(OC)c1 | – | – | – | 0.2 µM | – | – | – | – | – | –
COc1ccc(/C=C/c2cc(O)ccc2O)cc1O | inactive | – | – | > 30 µM | – | – | – | – | – | –
Oc1cccc(/C=C/c2cc(F)c(F)c(F)c2)c1 | inactive | Active | – | > 30 µM | Active | Active | – | – | – | Active
Oc1ccc(/C=C/c2cc(O)cc(O)c2)cc1 [RESVERATROL] | inactive | inactive | inactive | > 30 µM | – | Active | – | – | – | –
